In PMC6357779 (Journal of biomolecular screening, 2013):
Where a SMILES comes first, the peptide text is derived from it. The star is where a group is joined. Cbz = O=C(OCc1ccccc1)*

Experiments:
[1] = tested on: estrogen receptor (ERE-tk-luc reporter) in MCF-7 cells; test: ERE-tk-luc luciferase transactivation assay in MCF-7 cells; type: cell-based, human; conditions: MCF-7, 10 μM compound, 24 h, RLU normalized to no compound added
[2] = molecular target: GFP-GRER chimera (N-terminus of the glucocorticoid receptor fused to the human ERα ligand binding domain) (Homo sapiens, UniProt P03372); test: GFP-GRER nuclear translocation high-content imaging assay in 6020 cells; type: cell-based
GFP-GRER chimera (N-terminus of the glucocorticoid receptor fused to the human ERα ligand binding domain), sequence (P03372 302-595, change not shown): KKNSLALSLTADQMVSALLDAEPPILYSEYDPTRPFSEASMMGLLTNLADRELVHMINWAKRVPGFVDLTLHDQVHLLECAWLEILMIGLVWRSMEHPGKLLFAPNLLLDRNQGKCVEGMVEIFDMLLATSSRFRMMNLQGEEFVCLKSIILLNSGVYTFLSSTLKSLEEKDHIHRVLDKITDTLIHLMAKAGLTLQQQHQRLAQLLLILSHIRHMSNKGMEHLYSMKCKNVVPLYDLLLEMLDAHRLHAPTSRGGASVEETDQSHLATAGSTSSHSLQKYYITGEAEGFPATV
GFP-GRER chimera (N-terminus of the glucocorticoid receptor fused to the human ERα ligand binding domain), sequence (P06536 1-565, change not shown, further chain): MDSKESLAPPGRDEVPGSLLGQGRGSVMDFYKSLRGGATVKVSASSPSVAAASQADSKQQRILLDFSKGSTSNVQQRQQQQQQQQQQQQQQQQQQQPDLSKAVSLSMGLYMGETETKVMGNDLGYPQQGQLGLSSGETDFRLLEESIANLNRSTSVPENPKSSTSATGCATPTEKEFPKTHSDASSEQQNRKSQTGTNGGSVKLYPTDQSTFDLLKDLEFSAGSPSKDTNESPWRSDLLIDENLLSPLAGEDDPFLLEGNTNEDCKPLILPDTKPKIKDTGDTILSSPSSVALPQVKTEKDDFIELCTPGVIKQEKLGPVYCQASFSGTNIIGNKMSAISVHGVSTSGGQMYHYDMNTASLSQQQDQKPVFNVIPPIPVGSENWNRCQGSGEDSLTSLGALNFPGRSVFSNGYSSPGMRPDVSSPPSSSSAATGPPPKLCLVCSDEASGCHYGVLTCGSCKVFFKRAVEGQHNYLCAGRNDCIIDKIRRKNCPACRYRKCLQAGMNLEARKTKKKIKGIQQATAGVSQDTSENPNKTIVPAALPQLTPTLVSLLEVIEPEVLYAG

[3] = tested on: estradiol-mediated transactivation (ERE-tk-luc) in MCF-7 cells; test: Estradiol competition transactivation luciferase reporter assay in MCF-7 cells; type: cell-based, human
Outline: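 MCF-7 cells moved to phenol red–free DMEM with 10% charcoal-stripped FBS for 24 h, then plated at 100,000 cells/well (96-well). Next day each well was transfected with 200 ng ERE-tk-luc plasmid using Lipofectamine LTX. Cells then received 100 nM estradiol alone, test compound alone (100 nM), or estradiol plus 100 nM, 1 μM or 10 μM test compound. Bright-Glo luminescence was read, and RLU normalized to no-compound wells. Triplicates, three biological replicates.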

[4] = MCF-7, 100 nM estradiol + 10 μM compound

| Compound | fold transactivation induction (transactivation potential) [1] | other results |
| --- | --- | --- |
| C[C@]12CC[C@@H]3c4ccc(O)cc4C[C@@H](CCCCCCCCC[S+]([O-])CCCC(F)(F)C(F)(F)F)[C@H]3[C@@H]1CC[C@@H]2O (stereo partly drawn) [ICI 182,780] | 0.24 |  |
| CC(C)C[C@@H](C=O)NC(=O)[C@H](CC(C)C)NC(=O)[C@H](CC(C)C)NC(=O)OCc1ccccc1 [MG132] (Cbz-Leu-Leu-Leu-aldehyde) | 0.61 | EC50 [2]: 192 nM |
| CC#C[C@]1(O)CC[C@H]2[C@@H]3CCC4=CC(=O)CCC4=C3[C@@H](c3ccc(N(C)C)cc3)C[C@@]21C [RU486] | 0.4 |  |
| CC(C)C[C@H](NC(=O)[C@H](Cc1ccccc1)NC(=O)c1cnccn1)B(O)O [bortezomib] | 0.78 | EC50 [2]: 37 nM; decrease in estradiol-mediated transactivation ([3]; MCF-7, 100 nM estradiol + 100 nM compound): 60%; decrease in estradiol-mediated transactivation ([3]; MCF-7, 100 nM estradiol + 1 μM compound): 54%; decrease in estradiol-mediated transactivation [3, 4]: 29% |
| O=C(c1ccc(OCCN2CCCCC2)cc1)c1c(-c2ccc(O)cc2)sc2cc(O)ccc12 [raloxifene] | 0.89 |  |
| CC/C(=C(\c1ccccc1)c1ccc(OCCN(C)C)cc1)c1ccccc1 [tamoxifen] |  | decrease in estradiol-mediated transactivation [3, 4]: 51% |
| tetrocarcin A [NSC 333856] | 1.34 |  |
